Experimental findings from ChEMBL document CHEMBL1146090, “Similarity based virtual screening: a tool for targeted library design” (J Med Chem, 2006) are described below.

In data set [1] the test system is Chlamydia pneumoniae. The data set can be described thus: Antibacterial activity against Chlamydia pneumoniae in HL cells at 70 uM. The format is functional. The method in brief: (§1)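 HL host cells (RPMI 1640, 10% FBS, 2 mM L-glutamine, 37 °C, 5% CO2) seeded 5×10^4/well; after 24 h, confluent monolayers inoculated by centrifugation (550 × g, 60 min) with C. pneumoniae Kajaani 7 EBs, 4×10^5 IFU/mL. Agent added in antibiotic-free medium plus 0.5 μg/mL cycloheximide; 72 h, 37 °C. Methanol-fixed; europium-labelled genus-specific antibody, time-resolved fluorometry. Two experiments on different days, six replicates each, averaged.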

Data set [2] deals with Chlamydia pneumoniae. The data set can be described thus: Antibacterial activity against Chlamydia pneumoniae in HL cells at 5 uM. The format is functional. The method in brief:
as §1

The test system of another data set is HL. The data set can be described thus: Cytotoxicity against HL cells at 50 uM. Format: functional.
In data set [3] the test system is Chlamydia pneumoniae. The data set can be described thus: Antibacterial activity against Chlamydia pneumoniae in HL cells at 50 uM. Format: functional. The essentials:
as §1

Data set [4] in a line: Viability of HL cells at 50 uM. Format: cell-based. The following applies: human, read-out: Activity. The method in brief:
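Viable HL cells counted through intracellular LDH after 3 days exposure to 50 μM agent. Medium removed, cells washed twice and lysed, then LDH measured with the same kit. Percentage derived against LDH from unexposed cultures. Mean of four replicates, single experiment.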

The test system of data set [5] is Chlamydia pneumoniae. The data set can be described thus: Antibacterial activity against Chlamydia pneumoniae in HL cells at 1 uM. Format: functional. The method in brief: as §1

For `O=C(Nc1ccc2c(c1)OCCO2)c1cccc(COc2cc(Cl)ccc2Cl)c1`, the inhibition at 70 µM in the data set with Chlamydia pneumoniae [1] turned out to be 93.6%. The inhibition at 5 µM in the data set with Chlamydia pneumoniae [2] amounted to 15.3%. The same molecule yielded a cytotoxicity in the data set with HL of 2.3%. The same molecule registered an inhibition at 50 µM in the data set on Chlamydia pneumoniae [3] of 81.8%. The viability at 50 µM in data set [4] amounted to 86.2%. For the same molecule, the inhibition at 1 µM in the data set on Chlamydia pneumoniae [5] is 0%.

As to `N=C(NOC(=O)Nc1ccccc1)c1ccc2nonc2c1`, testing at 70 µM in the data set on Chlamydia pneumoniae [1] gave an inhibition of 72.5%. This molecule yielded an inhibition at 5 µM in the data set on Chlamydia pneumoniae [2] of 0.2%. For the same molecule, the cytotoxicity in the data set with HL was determined as 0%. Moreover, in the data set on Chlamydia pneumoniae [3], at 50 µM the inhibition was 56.1%. The viability at 50 µM in data set [4] amounted to 100%. The molecule also registered an inhibition at 1 µM in the data set on Chlamydia pneumoniae [5] of 0%.

For `O=C(Nc1cccc(-c2nc3ccccc3[nH]2)c1)c1cccs1`, 70 µM produced 92.6% inhibition with Chlamydia pneumoniae [1]. The molecule also displayed an inhibition at 5 µM with Chlamydia pneumoniae [2] of 41.2%. Also, in the data set on HL, the cytotoxicity is recorded as 1.2%. The same molecule registered an inhibition at 50 µM in the data set with Chlamydia pneumoniae [3] of 90.5%. The viability at 50 µM in data set [4] stood at 98%. Moreover, in the data set on Chlamydia pneumoniae [5], the inhibition at 1 µM was 39.5%.

`Nc1nc(Nc2ccc(Cl)cc2)nc(-c2cc(Cl)ccc2O)n1` came in with an inhibition at 70 µM in the data set on Chlamydia pneumoniae [1] of 83.9%. The inhibition at 5 µM in the data set with Chlamydia pneumoniae [2] was determined as 76%. Besides, in the data set with HL, the cytotoxicity is on record as 1.4%. In the data set on Chlamydia pneumoniae [3], this molecule came in with an inhibition at 50 µM of 79.8%. Also, the viability at 50 µM in data set [4] was determined as 95%. The molecule further yielded an inhibition at 1 µM in the data set with Chlamydia pneumoniae [5] of 0%.

`O=C(Nc1cccc(-c2nc3ccccc3[nH]2)c1)c1ccccc1` gave an inhibition at 70 µM in the data set on Chlamydia pneumoniae [1] of 69.1%. The same molecule displayed an inhibition at 5 µM in the data set with Chlamydia pneumoniae [2] of 19.7%. Moreover, the cytotoxicity in the data set with HL was found to be 1.2%. The same molecule had an inhibition at 50 µM in the data set with Chlamydia pneumoniae [3] of 69.6%. Further, the viability at 50 µM in data set [4] amounted to 95.5%. At 1 µM the inhibition in the data set with Chlamydia pneumoniae [5] was 14.6%.

In the case of `N=C(NOC(=O)Nc1cccc(Cl)c1)c1ccc2nonc2c1`, the inhibition at 70 µM with Chlamydia pneumoniae [1] is 99.3%. The molecule also registered an inhibition at 5 µM in the data set on Chlamydia pneumoniae [2] of 6.8%. Further, in the data set on HL, the cytotoxicity stood at 1.1%. Also, in the data set with Chlamydia pneumoniae [3], the inhibition at 50 µM was determined as 85.5%. Moreover, the viability at 50 µM in data set [4] worked out at 99.3%. This molecule also yielded an inhibition at 1 µM with Chlamydia pneumoniae [5] of 0%.

With `Nc1nc(Nc2ccccc2)nc(Nc2ccccc2)n1`, the inhibition at 70 µM in the data set with Chlamydia pneumoniae [1] came out at 100%. The inhibition at 5 µM with Chlamydia pneumoniae [2] was 0%. This molecule also returned a cytotoxicity in the data set with HL of 3.7%. Also, in the data set on Chlamydia pneumoniae [3], the inhibition at 50 µM worked out at 72.8%. The viability at 50 µM in data set [4] was 83.4%. Also, in the data set with Chlamydia pneumoniae [5], 1 µM produced 0% inhibition.

`c1ccc(-c2cc3ncnc(NCc4ccc5c(c4)OCO5)c3s2)cc1` gave an inhibition at 70 µM in the data set with Chlamydia pneumoniae [1] of 71.2%. For the same molecule, 5 µM produced 58.8% inhibition in the data set with Chlamydia pneumoniae [2]. For the same molecule, the cytotoxicity in the data set with HL was found to be 0.4%. This molecule came in with an inhibition at 50 µM with Chlamydia pneumoniae [3] of 68.6%. In data set [4], the viability at 50 µM is 98.2%. Besides, the inhibition at 1 µM in the data set on Chlamydia pneumoniae [5] was 2.1%.
